Among the data in ChEMBL document CHEMBL1124297, “7-Aminoquinolines. A novel class of agents active against herpesviruses” (J Med Chem, 1988) are IC50 and selectivity ratio values, retold here.

Converted amounts (≈) assume the structure as drawn.

Data set [1] concerns Human alphaherpesvirus 1. Kind of data set: Inhibitory activity against herpes simplex virus type-1 (HSV-1) replication in KB cells. In kind it is functional, organism-based. The note with it: Human alphaherpesvirus 1, KB. In short, it runs like this:
(§1)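 HSV-1 (HF strain)-infected KB cells were treated in duplicate for 20 h with five or six half-log dilutions of compound. The disrupted cultures were serially diluted onto BHK 21/4 cells, and titers were determined by counting macroscopic plaques. I50 came from linear regression of log concentration versus % inhibition of viral replication. Each assay included 10 µg/mL ara-A as positive control, and a set was rejected if ara-A deviated by more than 1.5 SD.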

Data set [2] concerns Human alphaherpesvirus 1. Kind of data set: In vitro therapeutic index as ratio of cytotoxicity to inhibition of viral replication. The note with it: human alphaherpesvirus 1, in vitro; read-out: Therapeutic index. In kind it is organism-based. In short, it runs like this: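 Ratio of the cytotoxicity I50 to the HSV-1 replication I50, rounded to the nearest whole number. Cytotoxicity I50 was the mean of four I50 values (Lowry protein, 3H-amino acid uptake, diphenylamine DNA, [3H]thymidine uptake) in uninfected KB cells after 20 h. Replication I50 was from plaque titers of infected KB cultures after 20 h.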

In a further data set the test system is KB (Homo sapiens). As to the kind of experiment: In vitro cytotoxicity in uninfected KB cells; Low drug solubility.
In data set [3] the test system is Human alphaherpesvirus 1. Kind of data set: Inhibitory activity against herpes simplex virus type-1 (HSV-1) replication in infected KB cells. In kind it is functional, organism-based. As to conditions: Human alphaherpesvirus 1, KB. In outline:
as §1

As to `Cc1ccc2ccc(N(C)C)cc2n1`, 4.5 µg/mL (≈ 24.2 µM) corresponded to half-maximal inhibition in the data set on Human alphaherpesvirus 1 [1] (IC50). In addition, the selectivity ratio with Human alphaherpesvirus 1 [2] is 9.
For the compound `CN(C)c1ccc2ccc(N(C)C)nc2c1`, inhibition with Human alphaherpesvirus 1 [1] was half-maximal at 6 µg/mL (≈ 27.9 µM) (IC50). Moreover, the selectivity ratio in the data set with Human alphaherpesvirus 1 [2] was determined as 3.
Taken in the same sequence, the figures for `Cc1cc(N)nc2cc(N)ccc12` were 4 µg/mL (≈ 23.1 µM) and 7.
Regarding `CC(=O)Nc1ccc2c(C)cc(Cl)nc2c1`, the IC50 – broadly, the concentration needed to halve the response being measured – in the data set with Human alphaherpesvirus 1 [1] is 21 µg/mL (≈ 89.5 µM). In addition, the selectivity ratio with Human alphaherpesvirus 1 [2] was determined as 4.
Turning to `Cc1cc(Cl)c2ccc(N(C)C)cc2n1`, inhibition in the data set on Human alphaherpesvirus 1 [1] was half-maximal at 7 µg/mL (≈ 31.7 µM) (IC50). In addition, the selectivity ratio in the data set with Human alphaherpesvirus 1 [2] is 3.
`Cc1cc(O)c2ccc(N(C)C)cc2n1` showed an IC50 with Human alphaherpesvirus 1 [1] of 23 µg/mL (≈ 114 µM). The selectivity ratio in the data set on Human alphaherpesvirus 1 [2] was 19.
Taken in the same sequence, the figures for `Cc1cc(Cl)nc2cc(N)ccc12` were 53 µg/mL (≈ 275 µM) and 3.
`Cc1ccnc2cc(N)ccc12` had a 50% inhibitory concentration (IC50) in the data set with Human alphaherpesvirus 1 [1] of 40 µg/mL (≈ 253 µM). The selectivity ratio with Human alphaherpesvirus 1 [2] worked out at 2.
`CC(=O)Nc1ccc2c(C)cc(N)nc2c1` gave an IC50 in the data set with Human alphaherpesvirus 1 [1] of 10 µg/mL (≈ 46.5 µM). In the data set with Human alphaherpesvirus 1 [2], the selectivity ratio came out at 3.
Consider `CNc1cc(C)nc2cc(N(C)C)ccc12`, for which the IC50 in the data set with Human alphaherpesvirus 1 [1] was 6 µg/mL (≈ 27.9 µM). In addition, the selectivity ratio in the data set on Human alphaherpesvirus 1 [2] was determined as 2.
For the compound `CN(C)c1ccc2ccc(O)nc2c1`, the IC50 in the data set with Human alphaherpesvirus 1 [1] is 30 µg/mL (≈ 159 µM). The selectivity ratio in the data set on Human alphaherpesvirus 1 [2] stood at 5.
In the case of `CC(=O)Nc1ccc2c(C)cc(N(C)C)nc2c1`, inhibition with Human alphaherpesvirus 1 [1] was half-maximal at 18 µg/mL (≈ 74 µM) (IC50). Further, the selectivity ratio with Human alphaherpesvirus 1 [2] came to 6.
As for `Cc1c(N(C)C)nc2cc(N(C)C)ccc2c1Cl`, the IC50 with Human alphaherpesvirus 1 [1] was 49 µg/mL (≈ 186 µM); in the data set with KB (Homo sapiens), over 32 µg/mL.
Compound `O=C(O)P(=O)(O)O` [FOSCARNET] showed an IC50 in the data set with Human alphaherpesvirus 1 [1] of 189 µg/mL (≈ 1500 µM). Further, in the data set with Human alphaherpesvirus 1 [2], the selectivity ratio came to 8.
As for `Cc1cc(N(C)C)nc2cc(N)ccc12`, in the data set on Human alphaherpesvirus 1 [1], the IC50 turned out to be 6 µg/mL (≈ 29.8 µM). Besides, the selectivity ratio with Human alphaherpesvirus 1 [2] is 2.
The matching figures for `CNc1ccc2ccc(N(C)C)cc2n1`: 11 µg/mL (≈ 54.7 µM) and 2.
On to `Nc1nc2c(ncn2COCCO)c(=O)[nH]1` [ACYCLOVIR], for which half-maximal inhibition with Human alphaherpesvirus 1 [1] (IC50) required 2.6 µg/mL (≈ 11.5 µM). In addition, the selectivity ratio in the data set with Human alphaherpesvirus 1 [2] is over 38.
Taken in the same sequence, the figures for `CN(C)c1ccc2c(N(C)C)cc(N(C)C)nc2c1` were 5 µg/mL (≈ 19.4 µM) and 4.
As for `Nc1ncnc2c1ncn2[C@@H]1O[C@H](CO)[C@@H](O)[C@@H]1O` [VIDARABINE], in the data set with Human alphaherpesvirus 1 [1], the IC50 came out at 5.6 µg/mL (≈ 21 µM). Moreover, the selectivity ratio in the data set on Human alphaherpesvirus 1 [2] turned out to be 7.
On to `CCN(CC)CCCC(C)Nc1ccnc2cc(Cl)ccc12` (stereo not given) [CHLOROQUINE], for which it took 27 µg/mL (≈ 84.4 µM) to reach half-maximal inhibition in the data set on Human alphaherpesvirus 1 [1] (IC50). In addition, the selectivity ratio with Human alphaherpesvirus 1 [2] stood at 3.
Turning to `Cc1c(O)nc2cc(N(C)C)ccc2c1O`, inhibition in the data set on Human alphaherpesvirus 1 [3] was half-maximal at 29 µg/mL (≈ 133 µM) (IC50). Moreover, the selectivity ratio in the data set with Human alphaherpesvirus 1 [2] came out at 3.
With `Cc1c(Cl)nc2cc(N(C)C)ccc2c1Cl`, the IC50 is 13 µg/mL (≈ 51 µM) with Human alphaherpesvirus 1 [1] and over 32 µg/mL in the data set with KB (Homo sapiens). The selectivity ratio in the data set with Human alphaherpesvirus 1 [2] came out at 2.
In turn, `CC(=O)Nc1ccc2c(C)ccnc2c1` displayed an IC50 in the data set with Human alphaherpesvirus 1 [1] of 31 µg/mL (≈ 155 µM). Besides, the selectivity ratio in the data set on Human alphaherpesvirus 1 [2] came out at 7.
The matching figures for `CCC(=O)C(CCCCCCOc1ccc(OC)cc1Cl)C(=O)CC` [ARILDONE]: 11 µg/mL (≈ 29.8 µM) and 7.
As for `Nc1ccc2ccc(N)nc2c1`, it took 10 µg/mL (≈ 62.8 µM) to reach half-maximal inhibition in the data set on Human alphaherpesvirus 1 [1] (IC50).
`CN(C)c1ccc2ccc(N)cc2n1`: in the data set on Human alphaherpesvirus 1 [1], 51 µg/mL (≈ 272 µM) corresponded to half-maximal inhibition (IC50). In addition, the selectivity ratio in the data set with Human alphaherpesvirus 1 [2] is 3.
For the compound `CN(C)c1ccc2ccc(N)nc2c1`, in the data set with Human alphaherpesvirus 1 [1], the IC50 stood at 2 µg/mL (≈ 10.7 µM). For the same compound, the selectivity ratio with Human alphaherpesvirus 1 [2] stood at 5.
In the case of `Cc1cc(N(C)C)c2ccc(N(C)C)cc2n1`, the IC50 in the data set with Human alphaherpesvirus 1 [1] was 9 µg/mL (≈ 39.2 µM). Besides, the selectivity ratio in the data set with Human alphaherpesvirus 1 [2] was 2.
For `Cc1cn([C@@H]2O[C@H](CO)[C@@H](O)[C@@H]2O)c(=O)[nH]c1=O`, the IC50 in the data set on Human alphaherpesvirus 1 [1] came out at 0.6 µg/mL (≈ 2.32 µM). For the same compound, in the data set on Human alphaherpesvirus 1 [2], the selectivity ratio was 833.
As to `Cc1cnc2cc(N(C)C)ccc2c1`, in the data set with Human alphaherpesvirus 1 [1], the midpoint of inhibition, the IC50, lay at 7.6 µg/mL (≈ 40.8 µM). Besides, in the data set with Human alphaherpesvirus 1 [2], the selectivity ratio stood at 9.
